Legend:
[1] = tested on: MDA-MB-231; assay: Induction of apoptosis in human MDA-MB-231 cells assessed as late apoptotic cells at 0.1 uM incubated for 48 hrs by Annexin V-FITC/PI staining based flow cytometric analysis (reference value: 1.49%); type: functional
[2] = tested on: MDA-MB-231; assay: Antiproliferative activity against human MDA-MB-231 cells assessed as cell viability at 2.5 uM measured after 48 hrs by MTT assay (reference value: 100%); type: functional; settings: read-out: Activity
[3] = biological target: Cyclin-dependent kinase 2 (Homo sapiens) (UniProt P24941); assay: Inhibition of human CDK2 at 1 uM by Selectscreen kinase assay
Method in brief: (§1)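 Single-point screen at 1 μM final against a panel of 25 kinases using a commercial profiling service; mean of three independent experiments each run in triplicate.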

[4] = tested on: MDA-MB-231; assay: Induction of apoptosis in human MDA-MB-231 cells assessed as necrotic cells at 0.4 uM incubated for 48 hrs by Annexin V-FITC/PI staining based flow cytometric analysis (reference value: 1.08%); type: functional
[5] = tested on: MDA-MB-231; assay: Antiproliferative activity against human MDA-MB-231 cells assessed as cell viability at 0.1 uM measured after 72 hrs by MTT assay (reference value: 100%); type: functional; settings: read-out: Activity
[6] = tested on: U-87 MG; assay: Antiproliferative activity against human U-87MG cells assessed as inhibition of cell growth measured after 72 hrs by MTT assay; type: functional, cell-based, U-87MG ATCC
Method in brief: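 Cells were seeded at 4000–5000/well and held 24 h at 37 °C in 5% CO2. Compounds were added at the indicated final concentrations and incubated 72 h. MTT was added (5 mg/mL in PBS, stated as final) for 4 h at 37 °C. Formazan was dissolved in DMSO and absorbance read at 490 nm. The 50% growth-inhibitory concentration is the mean of three independent experiments ± SE.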

[7] = tested on: MDA-MB-231; assay: Induction of apoptosis in human MDA-MB-231 cells incubated for 48 hrs by Annexin V-FITC/PI staining based flow cytometric analysis; type: functional, cell-based; settings: dose 0.1-0.4 µM
[8] = tested on: MDA-MB-231; assay: Antiproliferative activity against human MDA-MB-231 cells assessed as cell viability at 0.5 uM measured after 24 hrs by MTT assay (reference value: 100%); type: functional; settings: read-out: Activity
[9] = tested on: MDA-MB-231; assay: Induction of cell cycle arrest in human MDA-MB-231 cells assessed as accumulation of cells at S phase at 0.1 uM measured after 48 hrs by PI staining based flow cytometry method (reference value: 39.17%); type: functional
[10] = tested on: MDA-MB-231; assay: Induction of cell cycle arrest in human MDA-MB-231 cells assessed as accumulation of cells at G2/M phase at 0.1 uM measured after 48 hrs by PI staining based flow cytometry method (reference value: 17.40%); type: functional
[11] = tested on: MDA-MB-231; assay: Induction of apoptosis in human MDA-MB-231 cells assessed as early apoptotic cells at 0.2 uM incubated for 48 hrs by Annexin V-FITC/PI staining based flow cytometric analysis (reference value: 1.58%); type: functional
[12] = biological target: Rho-associated protein kinase 1 (Homo sapiens) (UniProt Q13464); assay: Inhibition of GST-tagged recombinant human ROCK1 catalytic domain (1-535) expressed in baculovirus expression system at 1 uM by Selectscreen kinase assay; method in brief: as §1
Sequence of Rho-associated protein kinase 1 (Homo sapiens) (Q13464 2-1354 limits assumed): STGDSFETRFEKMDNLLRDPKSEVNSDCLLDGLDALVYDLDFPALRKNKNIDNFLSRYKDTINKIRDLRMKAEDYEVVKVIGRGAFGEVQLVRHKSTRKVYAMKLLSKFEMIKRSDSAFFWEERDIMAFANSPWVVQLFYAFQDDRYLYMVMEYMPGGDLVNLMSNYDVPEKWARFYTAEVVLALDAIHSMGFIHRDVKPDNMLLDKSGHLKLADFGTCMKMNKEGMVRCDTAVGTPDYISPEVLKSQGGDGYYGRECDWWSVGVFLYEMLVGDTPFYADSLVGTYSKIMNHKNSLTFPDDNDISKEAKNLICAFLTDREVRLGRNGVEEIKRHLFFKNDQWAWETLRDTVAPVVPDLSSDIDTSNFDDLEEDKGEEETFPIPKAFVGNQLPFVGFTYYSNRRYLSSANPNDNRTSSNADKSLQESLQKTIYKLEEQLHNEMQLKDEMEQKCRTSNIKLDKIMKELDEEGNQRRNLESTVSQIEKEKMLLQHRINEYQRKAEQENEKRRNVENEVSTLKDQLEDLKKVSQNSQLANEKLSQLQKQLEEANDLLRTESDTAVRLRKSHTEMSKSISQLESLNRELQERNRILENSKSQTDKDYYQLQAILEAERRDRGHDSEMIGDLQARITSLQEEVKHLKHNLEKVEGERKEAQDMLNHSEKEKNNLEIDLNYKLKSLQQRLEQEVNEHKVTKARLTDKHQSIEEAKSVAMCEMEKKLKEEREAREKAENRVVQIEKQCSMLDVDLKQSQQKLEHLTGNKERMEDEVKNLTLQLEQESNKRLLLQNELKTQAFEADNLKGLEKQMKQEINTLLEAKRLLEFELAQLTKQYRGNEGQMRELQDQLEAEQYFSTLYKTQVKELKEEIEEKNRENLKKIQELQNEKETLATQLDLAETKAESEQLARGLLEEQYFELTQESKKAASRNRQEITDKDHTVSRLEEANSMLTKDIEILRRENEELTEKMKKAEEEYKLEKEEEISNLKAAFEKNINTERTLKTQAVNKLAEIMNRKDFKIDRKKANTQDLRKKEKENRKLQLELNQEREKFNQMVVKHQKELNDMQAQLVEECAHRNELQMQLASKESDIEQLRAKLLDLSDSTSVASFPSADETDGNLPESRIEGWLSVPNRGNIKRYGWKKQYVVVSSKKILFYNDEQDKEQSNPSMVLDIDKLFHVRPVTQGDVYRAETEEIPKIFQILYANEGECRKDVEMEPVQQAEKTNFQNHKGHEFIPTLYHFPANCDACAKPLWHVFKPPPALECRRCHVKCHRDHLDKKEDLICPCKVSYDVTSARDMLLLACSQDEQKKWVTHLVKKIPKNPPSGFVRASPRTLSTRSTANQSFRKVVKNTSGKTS

[13] = tested on: MDA-MB-231; assay: Induction of cell cycle arrest in human MDA-MB-231 cells assessed as accumulation of cells at G0/G1 phase at 0.1 uM measured after 48 hrs by PI staining based flow cytometry method (reference value: 43.43%); type: functional
[14] = tested on: A549; assay: Antiproliferative activity against human A549 cells assessed as cell viability at 2.5 uM measured after 72 hrs by MTT assay (reference value: 100%); type: functional; settings: read-out: Activity
[15] = tested on: A549; assay: Antiproliferative activity against human A549 cells assessed as cell viability at 0.5 uM measured after 72 hrs by MTT assay (reference value: 100%); type: functional; settings: read-out: Activity
[16] = tested on: A549; assay: Antiproliferative activity against human A549 cells assessed as cell viability at 2.5 uM measured after 48 hrs by MTT assay (reference value: 100%); type: functional; settings: read-out: Activity
[17] = Intrinsic clearance in rat liver at 1 uM measured after 60 mins in presence of NADPH by LC-MS/MS analysis; type: ADME; settings: 1 h
Method in brief: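 Rat liver microsomes (0.5 mg/mL) were incubated at 37 °C with 1 μM compound in 100 mM potassium phosphate, pH 7.4, with 10 mM MgCl2. Reaction was started with prewarmed NADPH cofactor and sampled at 0, 5, 10, 20, 30 and 60 min. Protein was precipitated with cold acetonitrile and supernatants analysed by LC-MS/MS to give half-life, 1 h remaining and intrinsic clearance.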

[18] = biological target: Homeodomain-interacting protein kinase 3 (Homo sapiens) (UniProt Q9H422); assay: Inhibition of His-tagged human HIPK3 catalytic domain expressed in baculovirus expression system at 1 uM by Selectscreen kinase assay; method in brief: as §1
Sequence of Homeodomain-interacting protein kinase 3 (Homo sapiens) (Q9H422 whole entry, looked up, the tested form may be a part): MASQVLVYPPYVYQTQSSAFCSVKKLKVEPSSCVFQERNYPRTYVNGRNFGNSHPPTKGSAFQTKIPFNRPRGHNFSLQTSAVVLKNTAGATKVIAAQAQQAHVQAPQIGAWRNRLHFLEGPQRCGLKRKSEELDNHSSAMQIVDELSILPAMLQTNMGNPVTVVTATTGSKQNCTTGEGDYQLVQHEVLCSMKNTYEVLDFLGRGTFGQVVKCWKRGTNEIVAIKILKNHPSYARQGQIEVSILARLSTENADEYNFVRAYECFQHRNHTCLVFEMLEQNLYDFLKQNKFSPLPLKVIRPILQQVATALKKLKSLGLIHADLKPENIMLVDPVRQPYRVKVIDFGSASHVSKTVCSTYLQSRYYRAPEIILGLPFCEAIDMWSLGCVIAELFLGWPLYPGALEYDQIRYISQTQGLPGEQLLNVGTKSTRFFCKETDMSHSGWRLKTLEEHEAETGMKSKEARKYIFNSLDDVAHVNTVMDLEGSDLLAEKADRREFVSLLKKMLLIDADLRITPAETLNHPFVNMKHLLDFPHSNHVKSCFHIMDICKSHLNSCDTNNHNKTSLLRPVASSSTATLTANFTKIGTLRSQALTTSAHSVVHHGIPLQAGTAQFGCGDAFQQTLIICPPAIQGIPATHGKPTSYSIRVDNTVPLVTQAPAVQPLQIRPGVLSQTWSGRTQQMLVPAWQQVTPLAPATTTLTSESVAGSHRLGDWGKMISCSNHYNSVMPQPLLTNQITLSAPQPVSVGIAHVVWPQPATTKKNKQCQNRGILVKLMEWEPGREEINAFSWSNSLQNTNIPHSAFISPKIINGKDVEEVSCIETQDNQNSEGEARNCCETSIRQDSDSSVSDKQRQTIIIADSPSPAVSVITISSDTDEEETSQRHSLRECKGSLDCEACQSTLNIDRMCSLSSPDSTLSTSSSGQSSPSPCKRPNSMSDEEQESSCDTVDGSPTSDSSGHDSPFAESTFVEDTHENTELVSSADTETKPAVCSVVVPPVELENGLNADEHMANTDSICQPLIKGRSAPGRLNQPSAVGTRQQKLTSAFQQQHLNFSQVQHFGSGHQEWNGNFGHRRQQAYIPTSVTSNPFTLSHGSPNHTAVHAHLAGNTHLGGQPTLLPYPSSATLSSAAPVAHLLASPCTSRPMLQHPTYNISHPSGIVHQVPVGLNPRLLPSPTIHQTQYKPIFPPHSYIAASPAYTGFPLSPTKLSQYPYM

[19] = biological target: Focal adhesion kinase 1 (Homo sapiens, UniProt Q05397); assay: Inhibition of GST-tagged full length human FAK expressed in baculovirus expression system at 1 uM by Selectscreen kinase assay; method in brief: as §1
[20] = tested on: A549; assay: Antiproliferative activity against human A549 cells assessed as reduction in cell viability measured after 24 to 72 hrs by MTT assay; type: functional, cell-based; settings: dose 0.1-2.5 µM, time 24-72 hrs
[21] = biological target: Tyrosine-protein kinase ZAP-70 (Homo sapiens) (UniProt P43403); assay: Inhibition of His-tagged full-length recombinant human ZAP-70 expressed in baculovirus expression system at 1 uM by Selectscreen kinase assay; method in brief: as §1
[22] = biological target: Proto-oncogene tyrosine-protein kinase receptor Ret (Homo sapiens) (UniProt P07949); assay: Inhibition of GST-tagged human RET cytoplasmic domain expressed in baculovirus expression system at 1 uM by Selectscreen kinase assay; method in brief: as §1
Sequence of Proto-oncogene tyrosine-protein kinase receptor Ret (Homo sapiens) (P07949 whole entry, the tested form may be a part): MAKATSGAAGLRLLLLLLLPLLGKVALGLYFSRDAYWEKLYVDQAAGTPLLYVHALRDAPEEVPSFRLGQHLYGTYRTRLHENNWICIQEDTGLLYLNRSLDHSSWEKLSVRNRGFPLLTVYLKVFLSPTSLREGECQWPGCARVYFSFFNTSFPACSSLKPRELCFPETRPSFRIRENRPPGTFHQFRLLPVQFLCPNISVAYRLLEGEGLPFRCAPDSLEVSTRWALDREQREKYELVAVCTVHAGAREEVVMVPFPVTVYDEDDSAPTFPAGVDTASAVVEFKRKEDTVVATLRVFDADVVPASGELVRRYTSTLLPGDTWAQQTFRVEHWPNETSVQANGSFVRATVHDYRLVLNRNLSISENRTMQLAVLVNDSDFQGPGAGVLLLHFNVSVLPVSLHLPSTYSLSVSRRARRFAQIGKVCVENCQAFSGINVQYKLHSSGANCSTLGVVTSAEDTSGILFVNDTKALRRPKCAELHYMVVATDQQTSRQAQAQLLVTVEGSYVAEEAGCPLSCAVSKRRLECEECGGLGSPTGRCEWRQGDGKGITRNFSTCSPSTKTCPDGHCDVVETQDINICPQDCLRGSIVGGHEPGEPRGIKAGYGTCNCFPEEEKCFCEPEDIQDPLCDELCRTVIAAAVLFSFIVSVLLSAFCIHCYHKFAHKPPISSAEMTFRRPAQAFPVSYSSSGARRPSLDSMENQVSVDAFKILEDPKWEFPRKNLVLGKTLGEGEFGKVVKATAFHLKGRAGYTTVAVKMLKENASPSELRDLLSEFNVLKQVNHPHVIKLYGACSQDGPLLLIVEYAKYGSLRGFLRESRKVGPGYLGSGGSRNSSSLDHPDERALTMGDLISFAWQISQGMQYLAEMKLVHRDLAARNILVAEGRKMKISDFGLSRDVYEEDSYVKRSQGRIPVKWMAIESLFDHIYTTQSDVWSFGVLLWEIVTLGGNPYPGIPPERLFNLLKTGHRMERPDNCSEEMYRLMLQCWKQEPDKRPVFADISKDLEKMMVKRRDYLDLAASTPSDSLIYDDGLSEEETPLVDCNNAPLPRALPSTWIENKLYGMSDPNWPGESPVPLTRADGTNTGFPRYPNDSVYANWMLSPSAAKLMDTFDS

[23] = biological target: Mast/stem cell growth factor receptor Kit (Homo sapiens) (UniProt P10721); assay: Inhibition of His-tagged human KIT cytoplasmic domain expressed in baculovirus expression system at 1 uM by Selectscreen kinase assay; method in brief: as §1
Sequence of Mast/stem cell growth factor receptor Kit (Homo sapiens) (P10721 whole entry, the tested form may be a part): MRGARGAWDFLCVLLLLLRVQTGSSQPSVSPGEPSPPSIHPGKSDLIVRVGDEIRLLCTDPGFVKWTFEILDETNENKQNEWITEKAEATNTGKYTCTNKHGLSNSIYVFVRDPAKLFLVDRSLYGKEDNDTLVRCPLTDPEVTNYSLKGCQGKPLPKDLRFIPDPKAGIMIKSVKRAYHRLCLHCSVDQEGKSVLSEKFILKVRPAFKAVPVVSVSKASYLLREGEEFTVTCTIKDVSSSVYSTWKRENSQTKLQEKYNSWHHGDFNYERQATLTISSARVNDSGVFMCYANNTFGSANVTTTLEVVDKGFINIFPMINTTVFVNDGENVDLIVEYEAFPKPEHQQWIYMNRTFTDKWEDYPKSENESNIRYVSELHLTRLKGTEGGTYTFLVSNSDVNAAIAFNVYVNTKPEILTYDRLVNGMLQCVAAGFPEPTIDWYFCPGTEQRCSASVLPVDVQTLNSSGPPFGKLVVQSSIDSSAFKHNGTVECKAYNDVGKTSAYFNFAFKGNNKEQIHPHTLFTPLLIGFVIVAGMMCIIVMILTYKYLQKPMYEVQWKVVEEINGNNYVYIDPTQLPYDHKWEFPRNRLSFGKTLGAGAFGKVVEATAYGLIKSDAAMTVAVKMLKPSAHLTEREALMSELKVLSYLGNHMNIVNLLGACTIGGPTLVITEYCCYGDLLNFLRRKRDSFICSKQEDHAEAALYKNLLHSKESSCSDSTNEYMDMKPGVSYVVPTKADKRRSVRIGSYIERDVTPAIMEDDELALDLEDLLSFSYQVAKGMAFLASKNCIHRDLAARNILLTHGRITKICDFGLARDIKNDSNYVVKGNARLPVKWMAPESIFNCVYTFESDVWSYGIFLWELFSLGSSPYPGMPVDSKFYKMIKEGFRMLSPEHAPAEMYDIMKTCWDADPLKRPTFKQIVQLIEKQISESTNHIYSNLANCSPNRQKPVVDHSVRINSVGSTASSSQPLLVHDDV

[24] = tested on: MDA-MB-231; assay: Induction of apoptosis in human MDA-MB-231 cells assessed as early apoptotic cells at 0.1 uM incubated for 48 hrs by Annexin V-FITC/PI staining based flow cytometric analysis (reference value: 1.58%); type: functional

For `COc1ccccc1-c1csc2cnc(Nc3ccc(C(=O)NC4CCNCC4)c(F)c3)nc12`, the Activity [1] was 4.36%, the viability at 2.5 µM [2] was 11.9% and the inhibition [3] was 97%. It also gave an Activity [4] of 4.4%, a viability at 0.1 µM [5] of 69.7% and an IC50 [6] of 0.16 µM. For the same molecule, the Activity [7] was “Dose-dependent effect”, the viability at 0.5 µM [8] was 73.7% and the Activity [9] was 41.96%. It also gave an Activity [10] of 12.79%, an Activity [11] of 9.78% and an inhibition [12] of 33%. It also gave an Activity [13] of 45.25%, a viability at 2.5 µM [14] of 18.8% and a viability at 0.5 µM [15] of 32.2%. The viability at 2.5 µM [16] was 31%, the CLH [17] was 18.6 µL/min/mg and the inhibition [18] was 72%. The inhibition [19] was 100%, the Activity [20] was “Dose-dependent effect” and the inhibition [21] was 6%. For the same molecule, the inhibition [22] was 97%, the inhibition [23] was 41% and the Activity [24] was 7.21%.
